Key:
Type in all cases: functional, cell-based
COR-L105 = assay: Antiproliferative activity against human COR-L105 cells expressing wild-type KRAS
In short: (§1)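 Proliferation of human lung cancer cell lines (NSCLC and others) with KRAS mutant or wild-type status. Compound was tested at concentrations up to 25 µM.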

ES-2 [1] = assay: Antiproliferative activity against human ES2 cells in 3D growth culture
In short: (§2)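 3D proliferation in the Eurofins Oncopanel, with a panel of 140 human cancer cell lines grown in Matrigel. The highest concentration tested was 25 μM. Each value is the mean of three replicates.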

RD [2] = assay: Antiproliferative activity against human RD cells in 2D growth culture
In short: (§3)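 2D monolayer proliferation screen across the 240-line Eurofins Oncopanel of human cancer cell lines (mycoplasma-negative, STR-verified). Compound was titrated to a highest tested concentration of 25 μM. Values are the mean of three replicates.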

DK-MG = assay: Antiproliferative activity against human DK-MG cells in 2D growth culture; in short: as §3
C32 [3] = assay: Antiproliferative activity against human C32 cells in 3D growth culture; in short: as §2
HepG2 = assay: Antiproliferative activity against human HepG2 cells
HOS = assay: Antiproliferative activity against human HOS cells in 2D growth culture; in short: as §3
JAR [4] = assay: Antiproliferative activity against human JAR cells in 2D growth culture; in short: as §3
H4 = assay: Antiproliferative activity against human H4 cells in 2D growth culture; in short: as §3
J82 [5] = assay: Antiproliferative activity against human J82 cells in 3D growth culture; in short: as §2
RKO [6] = assay: Antiproliferative activity against human RKO cells in 2D growth culture; in short: as §3
[7] = Antiproliferative activity against human HLF cells in 2D growth culture; in short: as §3
[8] = Antiproliferative activity against human C4-1 cells in 3D growth culture; in short: as §2
DMS-53 = assay: Antiproliferative activity against human DMS-53 expressing wild-type KRAS; in short: as §1
T-24 = assay: Antiproliferative activity against human T24 cells in 2D growth culture
In short: (§4)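 2D monolayer culture in the Eurofins Oncopanel of 240 cancer cell lines (mycoplasma negative, STR verified). Compound dosed across a concentration series with a top concentration of 25 μM. Each value is the mean of three replicates.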

AGS = assay: Antiproliferative activity against human AGS cells in 2D growth culture; in short: as §3
[9] = Antiproliferative activity against human SK-N-BE(2)-C cells in 2D growth culture; in short: as §4
Y79 [10] = assay: Antiproliferative activity against human Y79 cells in 2D growth culture; in short: as §4
EM-2 = assay: Antiproliferative activity against human EM-2 cells in 2D growth culture; in short: as §3
DMS-153 = assay: Antiproliferative activity against human DMS-153 cells expressing wild-type KRAS; in short: as §1
PC-3 [11] = assay: Antiproliferative activity against human PC-3 cells in 3D growth culture; in short: as §2
NCI-H441 = assay: Antiproliferative activity against human NCI-H441 cells expressing KRAS G12V mutant; in short: as §1
[12] = Antiproliferative activity against human HLF cells in 3D growth culture; in short: as §2
Hs 766 [13] = assay: Antiproliferative activity against human Hs766T cells in 3D growth culture; in short: as §2
[14] = Antiproliferative activity against human SK-N-BE(2)-C cells in 3D growth culture
In short: (§5)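 3D growth in matrigel, within a 140-cell-line panel of the Eurofins Oncopanel (mycoplasma negative, STR verified). Compound dosed across a concentration series with a top concentration of 25 μM. Each value is the mean of three replicates.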

SW1573 = assay: Antiproliferative activity against human SW1573 cells expressing KRAS G12C mutant
HT = assay: Antiproliferative activity against human HT cells in 2D growth culture; in short: as §3
NCI-H2122 = assay: Antiproliferative activity against human NCI-H2122 cells expressing KRAS G12C mutant; in short: as §1
COR-L88 = assay: Antiproliferative activity against human COR-L88 cells expressing wild-type KRAS; in short: as §1
JAR [15] = assay: Antiproliferative activity against human JAR cells in 3D growth culture; in short: as §2
SR = assay: Antiproliferative activity against human SR cells in 2D growth culture; in short: as §4
PC-3 [16] = assay: Antiproliferative activity against human PC-3 cells in 2D growth culture; in short: as §3
SH-4 [17] = assay: Antiproliferative activity against human SH-4 cells in 2D growth culture; in short: as §4
NCI-H2029 = assay: Antiproliferative activity against human NCI-H2029 cells expressing wild-type KRAS; in short: as §1
KLE = assay: Antiproliferative activity against human KLE cells in 2D growth culture; in short: as §3
HT-3 [18] = assay: Antiproliferative activity against human HT-3 cells in 3D growth culture; in short: as §2
RKO [19] = assay: Antiproliferative activity against human RKO cells in 3D growth culture; in short: as §5
U-266 = assay: Antiproliferative activity against human U266B1 cells in 2D growth culture; in short: as §4
SK-LU-1 = assay: Antiproliferative activity against human SK-LU-1 cells expressing KRAS G12D mutant
DOHH-2 = assay: Antiproliferative activity against human DOHH-2 cells in 2D growth culture; in short: as §3
EB-3 = assay: Antiproliferative activity against human EB-3 cells in 2D growth culture; in short: as §3
A549 = assay: Antiproliferative activity against human A549 cells expressing KRAS G12S mutant; in short: as §1
SH-4 [20] = assay: Antiproliferative activity against human SH-4 cells in 3D growth culture; in short: as §5
[21] = Antiproliferative activity against human A7 cells in 2D growth culture; in short: as §3
SHP77 = assay: Antiproliferative activity against human SHP77 cells expressing KRAS G12V mutant
NCI-H23 = assay: Antiproliferative activity against human NCI-H23 cells expressing KRAS G12C mutant; in short: as §1
Y79 [22] = assay: Antiproliferative activity against human Y79 cells in 3D growth culture; in short: as §5
5637 [23] = assay: Antiproliferative activity against human 5637 cells in 2D growth culture; in short: as §3
[24] = Antiproliferative activity against human BC1 cells in 2D growth culture; in short: as §3
HT-3 [25] = assay: Antiproliferative activity against human HT-3 cells in 2D growth culture; in short: as §3
ES-2 [26] = assay: Antiproliferative activity against human ES-2 cells in 2D growth culture; in short: as §3
5637 [27] = assay: Antiproliferative activity against human 5637 cells in 3D growth culture; in short: as §2
RD [28] = assay: Antiproliferative activity against human RD cells in 3D growth culture; in short: as §2
J82 [29] = assay: Antiproliferative activity against human J82 cells in 2D growth culture; in short: as §3
NCI-H2081 = assay: Antiproliferative activity against human NCI-H2081 cells expressing wild-type KRAS; in short: as §1
[30] = Antiproliferative activity against human MT-3 cells in 2D growth culture; in short: as §3
Hs 766 [31] = assay: Antiproliferative activity against human Hs 766T cells in 2D growth culture; in short: as §3
DB = assay: Antiproliferative activity against human DB cells in 2D growth culture; in short: as §3
C32 [32] = assay: Antiproliferative activity against human C32 cells in 2D growth culture; in short: as §3
[33] = Antiproliferative activity against human C4-1 cells in 2D growth culture; in short: as §3
HLE = assay: Antiproliferative activity against human HLE cells in 2D growth culture; in short: as §3
MX1 = assay: Antiproliferative activity against human MX1 cells in 2D growth culture; in short: as §3
[34] = Antiproliferative activity against human MT-3 cells in 3D growth culture; in short: as §2

Measured: IC50

N[C@H]1CC[C@H](S(=O)(=O)N2[C@@H]3CC[C@H]2C[C@@H](NC(=O)c2cc(C4CC4)on2)C3)CC1
> 20 µM: COR-L105 | DMS-53 | DMS-153 | NCI-H441 | SW1573 | NCI-H2122 | COR-L88 | NCI-H2029 | SK-LU-1 | A549 | SHP77 | NCI-H23 | NCI-H2081
> 40 µM: HepG2
> 25 µM: all other assays above

Source: ChEMBL document CHEMBL5674880 (PLoS One, 2018)
